As usually defined, the Cmax is the highest concentration seen after dosing. Broadly, the IC50 is the concentration that gives 50% inhibition. The term AUC(0-t) denotes exposure summed from dosing to a finite time, without extrapolation to infinity. What is called Tmax is the time from dosing to the highest level.

The source made the active and inactive calls. No cut-off for these calls is given here.

The source of these data is ChEMBL document CHEMBL4834477, “Synthesis and biological evaluation of novel purinyl quinazolinone derivatives as PI3Kδ-specific inhibitors for the treatment of hematologic malignancies” (Bioorg Med Chem, 2021).

Data set [1] addresses T1, Phosphatidylinositol 4,5-bisphosphate 3-kinase catalytic subunit delta isoform (Homo sapiens) (UniProt O00329).
T1 sequence (whole entry): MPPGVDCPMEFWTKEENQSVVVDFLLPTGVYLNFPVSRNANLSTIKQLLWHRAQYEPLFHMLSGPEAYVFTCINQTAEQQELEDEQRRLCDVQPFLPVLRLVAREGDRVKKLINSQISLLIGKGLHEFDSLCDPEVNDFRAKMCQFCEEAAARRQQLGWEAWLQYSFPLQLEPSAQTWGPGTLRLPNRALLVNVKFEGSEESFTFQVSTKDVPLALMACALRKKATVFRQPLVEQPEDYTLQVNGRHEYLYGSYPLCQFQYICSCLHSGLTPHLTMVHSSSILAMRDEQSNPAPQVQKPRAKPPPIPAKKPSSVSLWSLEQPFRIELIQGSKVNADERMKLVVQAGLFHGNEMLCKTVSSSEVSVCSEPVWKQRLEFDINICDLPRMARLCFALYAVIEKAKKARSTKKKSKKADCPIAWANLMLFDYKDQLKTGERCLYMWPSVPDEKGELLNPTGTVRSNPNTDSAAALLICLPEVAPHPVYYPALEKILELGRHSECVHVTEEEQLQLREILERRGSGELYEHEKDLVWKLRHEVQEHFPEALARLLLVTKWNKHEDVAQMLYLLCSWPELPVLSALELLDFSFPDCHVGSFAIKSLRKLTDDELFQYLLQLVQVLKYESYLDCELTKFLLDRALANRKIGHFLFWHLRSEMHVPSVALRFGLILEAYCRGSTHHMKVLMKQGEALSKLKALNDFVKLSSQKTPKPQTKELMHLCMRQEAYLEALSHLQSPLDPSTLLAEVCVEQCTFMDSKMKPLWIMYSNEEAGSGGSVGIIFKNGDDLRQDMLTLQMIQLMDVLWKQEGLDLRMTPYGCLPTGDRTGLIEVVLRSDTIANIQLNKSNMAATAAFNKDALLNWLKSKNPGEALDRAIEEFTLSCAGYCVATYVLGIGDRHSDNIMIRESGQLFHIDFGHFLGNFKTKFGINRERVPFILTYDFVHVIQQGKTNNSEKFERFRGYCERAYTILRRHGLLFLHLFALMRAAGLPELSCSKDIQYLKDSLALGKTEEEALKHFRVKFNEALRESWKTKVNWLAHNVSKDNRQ
Briefly: Inhibition of PI3Kdelta in human MOLT-4 cells assessed as inhibition of S6 phosphorylation at 1 to 5 uM measured after 3 hrs by western blot assay. In kind it is cell-based. To be noted: dose 1-5 µM. The procedure, abridged: (§1)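 Treatment lasted 3 h: SUDHL-5 at 1 μM, MOLT-4 at 5 μM. Cells washed twice in cold PBS and lysed. Proteins resolved on 10–12% SDS-PAGE and blotted to PVDF. Probed for p-AKT S473, p-AKT T308, p-S6 and p-4E-BP1, with β-actin as loading control.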
In general terms: In western blotting, separated proteins are transferred to a membrane and probed.

Data set [2] in a line: Cmax in Sprague-Dawley rat at 3 mg/kg, po measured for 24 hrs by LC-MS/MS analysis. In kind it is ADME, organism-based. Details: route oral, time 24 hrs, dose 3 mg/kg. Particulars: in vivo. A digest of the protocol: (§2)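 Sprague-Dawley rats dosed orally at 1 or 3 mg/kg, three animals per group. Blood sampled at 0.25, 0.5, 1, 2, 4, 8 and 24 h post-dose. Plasma separated by centrifugation, extracted and quantified by LC-MS/MS. PK parameters (Cmax, AUClast, Tmax, t1/2) derived by non-compartmental software.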

Data set [3] deals with T1, Phosphatidylinositol 4,5-bisphosphate 3-kinase catalytic subunit delta isoform (Homo sapiens). The experiment in a line: Inhibition of PI3Kdelta in human MOLT-4 cells assessed as inhibition of AKT phosphorylation at Thr308 residue at 1 to 5 uM measured after 3 hrs by western blot assay. The format is cell-based. Particulars: dose 1-5 µM. A digest of the protocol:
as §1

Data set [4] in a line: Cytotoxicity against human MRC5 cells assessed as inhibition of cell viability at 20 uM measured after 48 hrs by MTT assay. The format is cell-based. Particulars: read-out: INH. A digest of the protocol:
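MTT assay in MRC-5 cells seeded at 2×10^6 cells/mL. Compound given in 1% FBS EMEM for 48 h at 37 °C in CO2. MTT solution then added for 3 h at 37 °C. Medium removed and formazan dissolved in DMSO.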

Data set [5] deals with T1, Phosphatidylinositol 4,5-bisphosphate 3-kinase catalytic subunit delta isoform (Homo sapiens). The experiment in a line: Inhibition of PI3Kdelta in human SU-DHL-5 cells assessed as inhibition of AKT phosphorylation at Thr308 residue at 1 to 5 uM measured after 3 hrs by western blot assay. In kind it is cell-based. Particulars: dose 1-5 µM. A digest of the protocol:
as §1

For data set [6], the system named is SU-DHL10. The experiment in a line: Induction of apoptosis in human SU-DHL-10 cells assessed as early apoptotic cells at 20 uM measured after 24 hrs by AnnexinV-FITC/PI staining based flowcytometry method (reference value: 6.32%). In kind it is functional. A digest of the protocol: (§3)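 Cells exposed to 20 μM compound for 24 h, washed with cold PBS, and stained with Annexin V-FITC and propidium iodide for 15 min at room temperature. Viable, early apoptotic, late apoptotic and necrotic populations quantified by flow cytometry.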

The test system of data set [7] is MOLT-4. The experiment in a line: Induction of apoptosis in human MOLT-4 cells assessed as early apoptotic cells at 20 uM measured after 24 hrs by AnnexinV-FITC/PI staining based flowcytometry method (reference value: 2.04%). The format is functional. The procedure, abridged: as §3
The subject of data set [8] is MOLT-4. The experiment in a line: Antiproliferative activity against human MOLT-4 cells assessed as cell viability at 20 uM by CellTiter-Glo luminescent cell viability assay (reference value: 100%). Particulars: read-out: Activity. In kind it is functional. On the technique in general: Cellular ATP, detected with luciferase, serves as a proxy for viable cell number.

For data set [9], the system named is MOLT-4. Briefly: Antiproliferative activity against human MOLT-4 cells assessed as reduction in cell viability at 20 uM by CellTiter-Glo luminescent cell viability assay relative to idelalisib. The format is functional. The procedure, abridged:
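Cells were seeded at 5x10^4 per well and exposed to the compound at a single concentration: 10 μM for SUDHL-5 and 20 μM for MOLT-4. CellTiter-Glo reagent was added 1:1, mixed for 2 min to lyse the cells, and held 10 min at room temperature before reading luminescence. Readings were background-subtracted and normalized to control wells.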

Data set [10] concerns SU-DHL10. Briefly: Induction of apoptosis in human SU-DHL-10 cells assessed as late apoptotic cells at 20 uM measured after 24 hrs by AnnexinV-FITC/PI staining based flowcytometry method (reference value: 3.48%). In kind it is functional. A digest of the protocol: as §3
The target of data set [11] is Phosphatidylinositol 4,5-bisphosphate 3-kinase catalytic subunit gamma isoform (Homo sapiens, UniProt P48736). The experiment in a line: Inhibition of recombinant human full length His-tagged p110gamma expressed in baculovirus expression system measured after 60 mins in presence of ATP by ATP-competitive binding assay. The procedure, abridged: (§4)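 SelectScreen ATP-competitive assay using 10-point titration with 1 μM top final compound concentration. Kinase, substrate and ATP mixed in 30 mM HEPES buffer and reacted 60 min. IC50 taken as the mean of three independent experiments.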

In data set [12] the target is PI3-kinase p110-delta/p85-alpha (Homo sapiens, UniProt O00329). Briefly: Inhibition of recombinant human full length His-tagged p110delta/p85alpha expressed in baculovirus expression system measured after 60 mins in presence of ATP by ATP-competitive binding assay. The procedure, abridged: as §4
Data set [13] is described as follows: Cmax in Sprague-Dawley rat at 1 mg/kg, po measured for 24 hrs by LC-MS/MS analysis. The format is ADME, organism-based. Details: route oral, dose 1 mg/kg, time 24 hrs. To be noted: in vivo. A digest of the protocol:
as §2

In data set [14] the target is PI3-kinase p110-alpha/p85-alpha (Homo sapiens, UniProt P42336). The experiment in a line: Inhibition of recombinant human full length N-terminal His-tagged p110alpha/p85alpha expressed in baculovirus expression system measured after 60 mins in presence of ATP by ATP-competitive binding assay. A digest of the protocol: as §4
Data set [15] in a line: AUC (last) in Sprague-Dawley rat at 1 mg/kg, po measured for 24 hrs by LC-MS/MS analysis. The format is ADME, organism-based. Details: route oral, dose 1 mg/kg, time 24 hrs. To be noted: in vivo. The procedure, abridged: as §2
Data set [16] in a line: Tmax in Sprague-Dawley rat at 1 mg/kg, po measured for 24 hrs by LC-MS/MS analysis. The format is ADME, organism-based. To be noted: in vivo. A digest of the protocol: as §2

Chain of Phosphatidylinositol 4,5-bisphosphate 3-kinase catalytic subunit gamma isoform (P48736 whole entry, canonical isoform): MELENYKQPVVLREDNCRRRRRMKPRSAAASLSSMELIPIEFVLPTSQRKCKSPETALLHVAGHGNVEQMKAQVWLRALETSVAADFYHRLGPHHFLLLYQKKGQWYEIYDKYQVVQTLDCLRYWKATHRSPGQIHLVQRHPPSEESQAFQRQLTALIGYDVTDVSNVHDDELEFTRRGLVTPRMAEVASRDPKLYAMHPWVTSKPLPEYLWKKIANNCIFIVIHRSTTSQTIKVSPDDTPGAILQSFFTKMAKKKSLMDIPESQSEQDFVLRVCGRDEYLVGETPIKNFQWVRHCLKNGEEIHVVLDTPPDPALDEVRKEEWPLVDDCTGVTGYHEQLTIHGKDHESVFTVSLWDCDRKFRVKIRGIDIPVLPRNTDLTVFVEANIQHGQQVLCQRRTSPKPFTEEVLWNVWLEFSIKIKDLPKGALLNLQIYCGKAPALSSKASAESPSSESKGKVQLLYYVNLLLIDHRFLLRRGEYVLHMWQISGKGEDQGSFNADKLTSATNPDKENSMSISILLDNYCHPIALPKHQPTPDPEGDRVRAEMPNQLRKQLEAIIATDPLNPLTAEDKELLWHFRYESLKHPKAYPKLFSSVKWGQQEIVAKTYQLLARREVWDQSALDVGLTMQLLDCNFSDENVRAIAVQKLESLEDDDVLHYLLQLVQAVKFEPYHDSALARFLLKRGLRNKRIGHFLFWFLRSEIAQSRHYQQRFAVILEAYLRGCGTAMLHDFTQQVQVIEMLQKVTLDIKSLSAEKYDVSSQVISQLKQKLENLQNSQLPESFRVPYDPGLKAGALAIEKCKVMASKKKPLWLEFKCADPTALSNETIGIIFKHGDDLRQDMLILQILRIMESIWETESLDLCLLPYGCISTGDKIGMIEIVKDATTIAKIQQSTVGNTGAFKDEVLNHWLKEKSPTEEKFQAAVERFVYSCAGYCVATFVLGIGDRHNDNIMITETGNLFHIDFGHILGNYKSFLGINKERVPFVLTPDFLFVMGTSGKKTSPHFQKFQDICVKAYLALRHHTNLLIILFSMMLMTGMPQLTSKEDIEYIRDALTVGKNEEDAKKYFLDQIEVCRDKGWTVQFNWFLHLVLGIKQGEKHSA
Chain of PI3-kinase p110-alpha/p85-alpha (P27986 whole entry): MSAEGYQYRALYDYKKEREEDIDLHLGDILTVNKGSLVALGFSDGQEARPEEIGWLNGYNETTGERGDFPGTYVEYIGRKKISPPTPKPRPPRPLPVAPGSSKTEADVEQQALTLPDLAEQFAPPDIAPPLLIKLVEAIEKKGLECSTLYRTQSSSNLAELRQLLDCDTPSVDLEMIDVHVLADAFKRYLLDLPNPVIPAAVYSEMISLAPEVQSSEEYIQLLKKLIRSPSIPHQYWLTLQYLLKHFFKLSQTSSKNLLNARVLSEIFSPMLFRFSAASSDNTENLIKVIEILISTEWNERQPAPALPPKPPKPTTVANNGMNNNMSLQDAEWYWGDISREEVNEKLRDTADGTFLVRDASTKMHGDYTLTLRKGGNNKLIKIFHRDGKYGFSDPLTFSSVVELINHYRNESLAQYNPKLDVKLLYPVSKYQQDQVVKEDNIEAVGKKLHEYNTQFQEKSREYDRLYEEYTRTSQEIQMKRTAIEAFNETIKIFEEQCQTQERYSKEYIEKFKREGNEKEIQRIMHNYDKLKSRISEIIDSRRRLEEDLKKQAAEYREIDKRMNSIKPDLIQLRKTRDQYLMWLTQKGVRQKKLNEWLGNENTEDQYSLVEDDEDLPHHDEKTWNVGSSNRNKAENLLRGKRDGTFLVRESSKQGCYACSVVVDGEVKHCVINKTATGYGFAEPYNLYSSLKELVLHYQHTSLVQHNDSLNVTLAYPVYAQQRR
Chain of PI3-kinase p110-alpha/p85-alpha (P42336 whole entry): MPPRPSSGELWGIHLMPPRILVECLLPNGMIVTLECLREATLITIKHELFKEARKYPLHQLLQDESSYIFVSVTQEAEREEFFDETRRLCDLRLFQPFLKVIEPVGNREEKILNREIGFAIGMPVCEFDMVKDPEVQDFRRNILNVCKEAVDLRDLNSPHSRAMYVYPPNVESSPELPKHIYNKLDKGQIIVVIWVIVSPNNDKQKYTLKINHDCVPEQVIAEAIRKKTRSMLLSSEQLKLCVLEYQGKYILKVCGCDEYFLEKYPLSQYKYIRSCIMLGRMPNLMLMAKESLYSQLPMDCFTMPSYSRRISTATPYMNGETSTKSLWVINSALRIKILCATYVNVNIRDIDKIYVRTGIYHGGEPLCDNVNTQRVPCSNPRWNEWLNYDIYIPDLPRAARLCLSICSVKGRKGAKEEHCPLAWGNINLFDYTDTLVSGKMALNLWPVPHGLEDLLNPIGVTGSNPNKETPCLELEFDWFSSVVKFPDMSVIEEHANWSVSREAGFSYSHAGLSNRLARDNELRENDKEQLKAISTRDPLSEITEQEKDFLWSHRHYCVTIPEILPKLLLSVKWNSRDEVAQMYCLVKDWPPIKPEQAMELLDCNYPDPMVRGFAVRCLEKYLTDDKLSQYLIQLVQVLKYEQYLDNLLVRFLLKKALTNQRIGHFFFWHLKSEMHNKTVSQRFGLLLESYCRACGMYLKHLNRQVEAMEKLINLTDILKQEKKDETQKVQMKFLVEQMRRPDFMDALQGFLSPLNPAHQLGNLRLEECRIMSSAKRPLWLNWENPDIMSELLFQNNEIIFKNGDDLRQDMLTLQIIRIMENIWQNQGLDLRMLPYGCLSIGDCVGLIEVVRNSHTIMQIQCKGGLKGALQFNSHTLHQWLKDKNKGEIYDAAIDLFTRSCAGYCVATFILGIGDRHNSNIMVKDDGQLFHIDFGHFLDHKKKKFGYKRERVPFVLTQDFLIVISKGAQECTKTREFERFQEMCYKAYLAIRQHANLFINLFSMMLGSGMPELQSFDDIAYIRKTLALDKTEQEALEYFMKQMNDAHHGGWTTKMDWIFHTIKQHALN
Chain of PI3-kinase p110-delta/p85-alpha (P27986 whole entry, one chain of several): as the sequence (P27986 whole entry) above

With `Cc1cccc2nc([C@@H](Nc3ncnc4nc[nH]c34)C3CC3)n(-c3ccccc3)c(=O)c12`, the inhibition entry in data set [1], in data set [3] and in [5] was “Active” each time. In data set [2], this molecule showed a Cmax of 11.1 ng/mL. For the same molecule, in data set [4], the cytotoxicity at 48 h, 20 µM amounted to 23.1%. Also, the results for the Activity in [6], in data set [7] and in data set [10] were 34.9%, 13.4% and 45.9%, respectively. Moreover, the viability at 20 µM in [8] was 14.6%. In addition, the “fold change (FC)” value in [9] was found to be 5.

For `O=c1c2c(F)cccc2nc([C@@H](Nc2ncnc3nc[nH]c23)C2CC2)n1-c1ccccc1`, the inhibition entry in data set [1], in data set [3] and in data set [5] was “Active” in each case. Besides, the maximum concentration (Cmax) in [2] is 41.9 ng/mL; in data set [13], 18.3 ng/mL. In data set [4], the cytotoxicity at 48 h, 20 µM stood at 3.93%. In addition, the IC50 in [11] is 19.1 nM; in [12] it was 0.39 nM; in [14] it was 222 nM. The Activity is reported as 54.3% in data set [6], 17.8% in data set [7] and 24.2% in data set [10]. Also, the viability at 20 µM in data set [8] turned out to be 63.1%. Also, the exposure AUC(0-t) at 24 h in data set [15] stood at 81 ng·h/mL. In data set [16], the Tmax came to 30 min.
